The values that follow come from ChEMBL document CHEMBL1125189, “Relaxant activity of 6-cyano-2,2-dimethyl-2H-1-benzopyran-4-carboxamides and -thiocarboxamides and their analogues in guinea pig trachealis” (J Med Chem, 1991).

Assay [1] is filed under the species Cavia porcellus. In words: Evaluated by measuring inhibition of spontaneous tone in guinea pig tracheal spirals. Format: functional, Trachea. The procedure, abridged:
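Guinea pig tracheal spiral strips held isometrically in oxygenated Krebs solution. […] It is generally a geometric mean of ≥3 determinations, except where IC50 >15 μM. Intrinsic activity is the ratio of maximum relaxation to the isoprenaline maximum, given as an arithmetic mean.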

The species named for assay [2] is Cavia porcellus. Put plainly: Inhibition of spontaneous tone in guinea pig tracheal spirals. Format: functional, Trachea. The procedure, abridged:
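Guinea pig tracheal spiral strips held isometrically in oxygenated Krebs solution. Intrinsic activity is the ratio of maximum relaxation to the isoprenaline maximum, given as an arithmetic mean.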

Assay [3] relates to Cavia porcellus. In words: Inhibition of Histamine-induced bronchospasm was measured by measuring % prolongation of collapse time of guinea pig at different intervals of time at a peroral dose of 20 mg/kg (time between dose and challenge 15 min). It is filed as functional. The settings on record: route oral. The procedure, abridged:
(§1)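 Male guinea pigs (400-460 g) were dosed orally with compound or vehicle and placed in a ca. 8-L chamber. At set times after dosing they were challenged for 4 min with aerosol from 5 mM histamine diphosphate, generated over 20 s by ultrasonic nebulizer. Time from aerosol to collapse was recorded. Data are means ± SE.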

Assay [4] relates to Cavia porcellus. Put plainly: Inhibition of Histamine-induced bronchospasm was measured by measuring % prolongation of collapse time of guinea pig at different intervals of time at a peroral dose of 20 mg/kg (time between dose and challenge 30 min). The settings on record: route oral. Format: functional. In outline: as §1
Assay [5] deals with Cavia porcellus. In words: Inhibition of Histamine-induced bronchospasm was measured by measuring % prolongation of collapse time of guinea pig at different intervals of time at a peroral dose of 20 mg/kg (time between dose and challenge 60 min). Format: functional. The settings on record: route oral. In outline:
as §1

For assay [6], the species on record is Cavia porcellus. Put plainly: Inhibition of Histamine-induced bronchospasm was measured by measuring % prolongation of collapse time of guinea pig. Format: functional. The procedure, abridged: as §1
For assay [7], the system named is Cavia porcellus. In words: Inhibition of Histamine-induced bronchospasm was measured by measuring % prolongation of collapse time of guinea pig at different intervals of time at a peroral dose of 5 mg/kg (time between dose and challenge 60 min). The settings on record: route oral. Format: functional. The procedure, abridged: as §1
In assay [8] the test system is Cavia porcellus. In words: Inhibition of Histamine-induced bronchospasm was measured by measuring % prolongation of collapse time of guinea pig at different intervals of time at a peroral dose of 10 mg/kg (time between dose and challenge 60 min). It is filed as functional. The settings on record: route oral. The procedure, abridged:
as §1

Assay [9] deals with Cavia porcellus. Put plainly: Inhibition of Histamine-induced bronchospasm was measured by measuring % prolongation of collapse time of guinea pig at different intervals of time at a peroral dose of 20 mg/kg (time between dose and challenge 90 min). Format: functional. The settings on record: route oral. The procedure, abridged:
as §1

Assay [10] relates to Cavia porcellus. Put plainly: Inhibition of Histamine-induced bronchospasm was measured by measuring % prolongation of collapse time of guinea pig at different intervals of time at a peroral dose of 20 mg/kg (time between dose and challenge 120 min). Format: functional. The settings on record: route oral. The procedure, abridged:
as §1

Assay [11] relates to Cavia porcellus. In words: Inhibition of Histamine-induced bronchospasm was measured by measuring % prolongation of collapse time of guinea pig at different intervals of time at a peroral dose of 10 mg/kg (time between dose and challenge 15 min). Format: functional. The settings on record: route oral. The procedure, abridged:
as §1

Consider `CC(C)(C)/N=C(\S)C1c2cc(C#N)ccc2OC(C)(C)C1O` (stereo in doubt; 11a), for which, in the assay filed under Cavia porcellus [1], the Intinsic activity was 0.3. Also, in the assay listed under Cavia porcellus [2] (Cavia porcellus, Trachea), the 50% inhibitory concentration (IC50) is over 20 µM.

`CC1(C)Oc2ccc(C#N)cc2C(/C(S)=N/c2ccc(F)cc2)=C1O`: in the assay filed under Cavia porcellus [1], the Intinsic activity was found to be 0.88.

Consider `CC1(C)Oc2ccc(C#N)cc2C(/C(S)=N/c2ccccc2)=C1O`, for which, in the assay filed under Cavia porcellus [1], the Intinsic activity is reported as 0.99. For the same compound, 0.25 µM corresponded to half-maximal inhibition in the assay filed under Cavia porcellus [2] (Cavia porcellus, Trachea) (IC50). In addition, the Prolongation in the assay on Cavia porcellus [3] was found to be 63%; in the assay with Cavia porcellus [4] it was 14%; with Cavia porcellus [5] it was 10%.

In turn, `CC1(C)Oc2ccc(C#N)cc2C(N2CCCC2=O)C1O` (stereo not given) [CROMAKALIM] displayed an Intinsic activity in the assay filed under Cavia porcellus [1] of 0.89. The Prolongation in the assay filed under Cavia porcellus [6] is 174%.

With `C/N=C(\S)C1=C(O)C(C)(C)Oc2ccc(C#N)cc21`, the Intinsic activity in the assay listed under Cavia porcellus [1] is 0.69.

Regarding `CO/C(=N\c1ccccc1)C1=C(O)C(C)(C)Oc2ccc(C#N)cc21`, the Intinsic activity in the assay filed under Cavia porcellus [1] turned out to be 0.82. Also, the Prolongation with Cavia porcellus [7] worked out at 1%.

For `C/N=C(\S)C1c2cc(C#N)ccc2OC(C)(C)C1O` (trans isomer), in the assay filed under Cavia porcellus [1], the Intinsic activity stood at 0.93. In the assay filed under Cavia porcellus [2], this compound gave an IC50 of 5.6 µM.

The compound `CC1(C)Oc2ccc(C#N)cc2C(C)(C(=O)Nc2ccccc2)C1=O` (stereo not given) showed an IC50 in the assay filed under Cavia porcellus [2] (Cavia porcellus, Trachea) of over 20 µM.

On to `CC(=O)OC1=C(C(=O)N(C(C)=O)c2ccccc2)c2cc(C#N)ccc2OC1(C)C`, for which, in the assay listed under Cavia porcellus [1], the Intinsic activity stood at 0.95. Further, 1.35 µM corresponded to half-maximal inhibition in the assay filed under Cavia porcellus [2] (Cavia porcellus, Trachea) (IC50). In the assay with Cavia porcellus [5], the Prolongation worked out at 5%.

Consider `CC1(C)Oc2ccc(C#N)cc2C(c2nc3ccccc3s2)=C1O`, for which, in the assay filed under Cavia porcellus [1], the Intinsic activity is 0.96. The compound also had an IC50 in the assay filed under Cavia porcellus [2] (Cavia porcellus, Trachea) of 1.36 µM. In addition, the Prolongation in the assay on Cavia porcellus [5] is listed as -1%.

With `CC(C)(C)/N=C(\S)C1c2cc(C#N)ccc2OC(C)(C)C1O` (stereo in doubt; 11b), in the assay filed under Cavia porcellus [1], the Intinsic activity was 0.79. Besides, in the assay filed under Cavia porcellus [2], the IC50 stood at 11.1 µM.

Regarding `C/N=C(\S)C1c2cc(C#N)ccc2OC(C)(C)C1O` (cis isomer), the Intinsic activity in the assay filed under Cavia porcellus [1] was 0.84. Besides, the IC50 in the assay listed under Cavia porcellus [2] (Cavia porcellus, Trachea) was found to be 5.92 µM.

On to `CSC(SC)=C1C(=O)C(C)(C)Oc2ccc(C#N)cc21`, for which, in the assay filed under Cavia porcellus [2] (Cavia porcellus, Trachea), the IC50 was over 20 µM.

In the assay listed under Cavia porcellus [1], `COc1ccc(NC(=S)C2=C(O)C(C)(C)Oc3ccc(C#N)cc32)cc1` registered an Intinsic activity of 0.6. For the same compound, in the assay listed under Cavia porcellus [2] (Cavia porcellus, Trachea), the IC50 was 6.4 µM.

Take `CC1(C)Oc2ccc(C#N)cc2C(/C(S)=N/c2ccccc2)C1O` (trans isomer): the Intinsic activity in the assay filed under Cavia porcellus [1] was 0.82. Moreover, in the assay listed under Cavia porcellus [2], half-maximal inhibition (IC50) was put at 3.4 µM.

In turn, `COc1ccc(NC(=O)C2=C(O)C(C)(C)Oc3ccc(C#N)cc32)cc1` had an Intinsic activity in the assay filed under Cavia porcellus [1] of 0.94. Further, inhibition in the assay listed under Cavia porcellus [2] (Cavia porcellus, Trachea) was half-maximal at 1.2 µM (IC50).

Consider `CC1(C)Oc2ccc(C#N)cc2C(F)(C(=O)Nc2ccccc2)C1=O` (stereo not given), for which the Intinsic activity in the assay listed under Cavia porcellus [1] is recorded as 0.95. Further, the Prolongation with Cavia porcellus [8] was 10%.

As to `CC1(C)C=C(C(=O)Nc2ccccc2)c2cc(C#N)ccc2O1`, in the assay filed under Cavia porcellus [1], the Intinsic activity was 0.86. The compound also yielded an IC50 in the assay listed under Cavia porcellus [2] (Cavia porcellus, Trachea) of 1.14 µM. In addition, the Prolongation in the assay on Cavia porcellus [5] is reported as 34%.

`COC1=C(C(=O)Nc2ccccc2)c2cc(C#N)ccc2OC1(C)C` displayed an IC50 in the assay listed under Cavia porcellus [2] (Cavia porcellus, Trachea) of over 20 µM.

`C/N=C(/S)C1=CC(C)(C)Oc2ccc(C#N)cc21`: the Prolongation came to 175% in the assay on Cavia porcellus [9]; 187% with Cavia porcellus [10]; 9% in the assay with Cavia porcellus [8]; 244% in the assay on Cavia porcellus [4]; 230% with Cavia porcellus [5]; 12% in the assay on Cavia porcellus [7]. The Intinsic activity in the assay listed under Cavia porcellus [1] was 0.88.

Compound `CC(C)(C)/N=C(\S)C1=C(O)C(C)(C)Oc2ccc(C#N)cc21` showed an Intinsic activity in the assay listed under Cavia porcellus [1] of 0.93. For the same compound, the IC50 in the assay listed under Cavia porcellus [2] (Cavia porcellus, Trachea) is 4.35 µM.

On to `CC(C)(C)/N=C(\S)C1=CC(C)(C)Oc2ccc(C#N)cc21`, for which the Intinsic activity in the assay listed under Cavia porcellus [1] was found to be 0. In the assay filed under Cavia porcellus [2] (Cavia porcellus, Trachea), this compound came in with an IC50 of over 20 µM.

With `CC1(C)Oc2ccc(C#N)cc2C(/C(S)=N/c2ccccc2)C1O` (cis isomer), the Intinsic activity in the assay listed under Cavia porcellus [1] is given as 0.14. In the assay filed under Cavia porcellus [2], this compound showed an IC50 of over 20 µM.

On to `CC1(C)Oc2ccc(C#N)cc2C(C(=O)Nc2ccccc2)=C1O`, for which the Prolongation in the assay on Cavia porcellus [11] is recorded as -6%; in the assay on Cavia porcellus [8], -14%. For the same compound, the Intinsic activity in the assay listed under Cavia porcellus [1] was 0.98.

Usually IC50 stands for the concentration that gives 50% inhibition.
